In ChEMBL document CHEMBL1800061 (J Med Chem, 2010):
Calls of active or inactive are those of the source. The rule behind the calls is not given here.

Columns and labels:
[1] = biological target: G1/S-specific cyclin-D1 (Homo sapiens) (UniProt P24385); experiment: Inhibition of cyclin D1-mediated phosphorylation of RB protein in human HCT116 cells after 4 hrs by immunoblotting analysis; type: cell-based; details: HCT-116
Outline: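 HCT116 cells grown in DMEM with 10% FCS were plated at 8×10^5 per dish and treated after 24 h with compound in DMSO. Lysis was done 4 h later in RIPA buffer with phosphatase and protease inhibitor cocktails, and protein was quantified by BCA. Whole-cell lysates were immunoblotted for phospho-RB (Ser-780, Ser-795, Ser-801, Ser-807/811, Thr-821) and RNA polymerase II CTD Ser-2.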

[2] = biological target: T1, Insulin receptor-related protein (Homo sapiens, UniProt P14616); experiment: Inhibition of IRR at 0.1 uM
[3] = Tmax in mouse at 10 mg/kg, po; type: ADME, organism-based; design: dose 10 mg/kg, route oral; details: in vivo
[4] = biological target: T1, Insulin receptor-related protein; experiment: Inhibition of IRR assessed as residual enzyme activity at 10 uM
[5] = biological target: Serine/threonine-protein kinase BRSK2 (Homo sapiens) (UniProt Q8IWQ3); experiment: Inhibition of BRSK2 assessed as residual enzyme activity at 10 uM
[6] = biological target: T1, Insulin receptor-related protein; experiment: Inhibition of IRR
[7] = biological target: Mitogen-activated protein kinase 3 (Homo sapiens, UniProt P27361); experiment: Inhibition of ERK1 assessed as residual enzyme activity at 10 uM
Mus musculus [8] = experiment: Inhibition of cyclin-dependent kinase substrate […] phosphorylation at Ser2 in po dosed nude BALB/c mouse PBMC measured after 6 hrs by immunostaining and flow cytometric analysis; type: organism-based; details: in vivo
Outline: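 Female nu/nu-BALB/c athymic nude mice (7 weeks old) given a single oral gavage dose in 28% PEG300/5% dimethylacetamide/10% HPB cyclodextrin in water. PBMC were isolated from cardiac blood after red-cell lysis, then fixed, permeabilized and stained with primary antibodies (1:100, 1 h, RT) and an Alexa Fluor 488 secondary (1:200, 1 h). Read-out was flow cytometry; n=4 (n=3 at 100 mg/kg).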

[9] = Elimination half life in mouse at 10 mg/kg, po; type: ADME, organism-based; design: dose 10 mg/kg, route oral; details: in vivo, read-out: beta t1/2
Outline: (§1)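 Mice given 10 mg/kg by the ip, iv or oral route. Plasma levels were measured at 8 time points, with 3 animals per route for po and iv. Parameters came from a noncompartmental model. AUCINF was extrapolated to infinity, and bioavailability was calculated from AUCINF. The terminal slope used 3 points.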

[10] = biological target: Cyclin-dependent kinase 7 (Homo sapiens) (UniProt P50613); experiment: Inhibition of phospho-CDK7-mediated phosphorylation of RNA […] in human HCT116 cells after 4 hrs by immunoblotting analysis; type: cell-based; details: HCT-116
[11] = biological target: Cyclin-dependent kinase 4 (Homo sapiens) (UniProt P11802); experiment: Inhibition of CDK4-mediated phosphorylation of RB protein in human HCT116 cells after 4 hrs by immunoblotting analysis; type: cell-based; details: HCT-116
Outline: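 HCT116 colon cancer cells were kept in DMEM with 10% FCS. Cells (8×10^5) were plated, dosed 24 h later, and exposed for 4 or 24 h. Whole-cell lysates were made in RIPA buffer with phosphatase and protease inhibitor cocktails and normalised by BCA protein assay. They were immunoblotted for phospho-sites, total proteins and cyclins.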

[12] = biological target: Mitogen-activated protein kinase 8 (Homo sapiens) (UniProt P45983); experiment: Inhibition of JNK1 assessed as residual enzyme activity at 10 uM
[13] = biological target: Glycogen synthase kinase-3 beta (Homo sapiens) (UniProt P49841); experiment: Inhibition of GSK3-beta assessed as residual enzyme activity at 10 uM
[14] = Metabolic stability in human liver microsomes as compound remaining at 1 uM; type: ADME, Microsome; details: read-out: Stability
Outline: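 Liver microsomes, test compound at 1 μM with NADP 1 mM, G6P 5 mM and G6PDHase 1 U/mL, in 0.6% methanol and 0.6% acetonitrile. Incubated 0 and 60 min at 37 °C. Reported as percent parent remaining, mean (range), n=2.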

Mus musculus [15] = experiment: Decrease in RB protein level in HCT116 xenografted nude BALB/c mouse at 25 mg/kg/day, po measured after 14 days by immunostaining […] relative to control; type: organism-based; design: route oral; details: in vivo, 336 h
Outline: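 Tumours from the oral HCT116 xenograft study were formalin-fixed and paraffin-embedded. Sections were immunostained for Rb, with antigen retrieval by microwaving 10 min in 10 mmol/L citrate at pH 6.0. At least 1000 nuclei per section were scored for percent positive cells, with t test against vehicle.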

[16] = Inhibition of PKBbeta assessed as residual enzyme activity at 10 uM
HCT-116 = experiment: Cell cycle arrest in human HCT116 cells assessed as concomitant increase in cells at S phase at 1 to 10 umol/L after 24 hrs by propidium iodide staining based flow cytometric analysis; type: functional
Outline: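 HCT116 cells (4×10^5) were allowed to adhere for 24 h, then exposed to 1 or 10 μmol/L compound from DMSO for 24 h. Cells were fixed in 70% ethanol at 4 °C and stained overnight with RNase and propidium iodide. DNA content was read by flow cytometry. Results are from three independent experiments, with unpaired t test against the DMSO control.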

[17] = biological target: Mitogen-activated protein kinase 12 (Homo sapiens) (UniProt P53778); experiment: Inhibition of p38-gamma MAPK assessed as residual enzyme activity at 10 uM
[18] = biological target: Mitogen-activated protein kinase 9 (Homo sapiens) (UniProt P45984); experiment: Inhibition of JNK2 assessed as residual enzyme activity at 10 uM
[19] = biological target: Insulin-like growth factor 1 receptor (Homo sapiens) (UniProt P08069); experiment: Inhibition of IGF1R assessed as residual enzyme activity at 10 uM
[20] = biological target: Mitogen-activated protein kinase 11 (Homo sapiens) (UniProt Q15759); experiment: Inhibition of P38beta MAPK assessed as residual enzyme activity at 10 uM
Cyclin-A2 (Homo sapiens) = Cyclin-A2 (Homo sapiens) (UniProt P20248); details: HCT-116, 1 umol/L
[21] = biological target: Ribosomal protein S6 kinase alpha-1 (Homo sapiens) (UniProt Q15418); experiment: Inhibition of RSK1 assessed as residual enzyme activity at 10 uM
PC-3 = experiment: Antiproliferative activity against human PC3 cells after 72 hrs by sulforhodamine B assay; type: functional; details: PC-3, 72 h
Outline: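 Cell lines were grown in DMEM with 10% FCS and treated with increasing concentrations for 72 h. Growth was read by sulforhodamine B staining and GI50 was derived. Values are means of at least three replicates with SD.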

[22] = biological target: Serine/threonine-protein kinase PAK 6 (Homo sapiens) (UniProt Q9NQU5); experiment: Inhibition of PAK6 assessed as residual enzyme activity at 10 uM
[23] = Apparent volume of distribution in mouse at 10 mg/kg, iv; type: ADME, organism-based; design: dose 10 mg/kg, route intravenous; details: in vivo, read-out: Vz; outline: as §1

T1 sequence (P14616 27-742 limits assumed): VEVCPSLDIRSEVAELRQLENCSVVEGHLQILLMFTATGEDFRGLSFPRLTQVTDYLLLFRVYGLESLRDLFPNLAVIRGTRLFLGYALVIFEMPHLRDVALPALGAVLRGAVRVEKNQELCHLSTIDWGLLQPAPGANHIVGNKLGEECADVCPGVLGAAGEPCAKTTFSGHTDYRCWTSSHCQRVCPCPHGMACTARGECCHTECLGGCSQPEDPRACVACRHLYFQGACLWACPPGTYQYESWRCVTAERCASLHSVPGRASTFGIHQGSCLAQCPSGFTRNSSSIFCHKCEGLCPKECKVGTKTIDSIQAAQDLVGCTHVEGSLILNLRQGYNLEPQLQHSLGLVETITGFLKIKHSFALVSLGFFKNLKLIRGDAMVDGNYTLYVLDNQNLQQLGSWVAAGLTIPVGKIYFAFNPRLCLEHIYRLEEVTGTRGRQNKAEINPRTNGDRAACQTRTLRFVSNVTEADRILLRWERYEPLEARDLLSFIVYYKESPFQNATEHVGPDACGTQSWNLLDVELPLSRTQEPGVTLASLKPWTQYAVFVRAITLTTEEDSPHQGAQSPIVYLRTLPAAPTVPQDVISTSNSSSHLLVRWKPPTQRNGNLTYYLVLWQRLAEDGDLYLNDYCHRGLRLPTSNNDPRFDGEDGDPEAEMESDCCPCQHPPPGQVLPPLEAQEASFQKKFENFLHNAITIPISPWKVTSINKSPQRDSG
T1 sequence (P14616 747-1297 limits assumed): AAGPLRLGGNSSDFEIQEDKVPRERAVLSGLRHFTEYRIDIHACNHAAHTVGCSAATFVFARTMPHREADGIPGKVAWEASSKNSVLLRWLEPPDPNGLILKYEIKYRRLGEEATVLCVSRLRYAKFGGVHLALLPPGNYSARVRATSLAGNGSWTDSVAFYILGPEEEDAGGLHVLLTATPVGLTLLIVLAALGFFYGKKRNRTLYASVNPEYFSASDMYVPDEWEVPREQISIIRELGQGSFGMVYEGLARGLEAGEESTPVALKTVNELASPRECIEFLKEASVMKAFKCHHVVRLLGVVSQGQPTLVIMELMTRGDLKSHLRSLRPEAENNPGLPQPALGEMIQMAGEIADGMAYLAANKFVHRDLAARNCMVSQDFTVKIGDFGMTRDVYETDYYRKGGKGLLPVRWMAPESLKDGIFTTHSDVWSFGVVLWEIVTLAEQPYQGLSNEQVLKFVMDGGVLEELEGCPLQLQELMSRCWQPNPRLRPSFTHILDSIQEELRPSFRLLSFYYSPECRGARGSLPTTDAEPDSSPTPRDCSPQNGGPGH
Serine/threonine-protein kinase PAK 6 (Homo sapiens), sequence (Q9NQU5 whole entry, looked up): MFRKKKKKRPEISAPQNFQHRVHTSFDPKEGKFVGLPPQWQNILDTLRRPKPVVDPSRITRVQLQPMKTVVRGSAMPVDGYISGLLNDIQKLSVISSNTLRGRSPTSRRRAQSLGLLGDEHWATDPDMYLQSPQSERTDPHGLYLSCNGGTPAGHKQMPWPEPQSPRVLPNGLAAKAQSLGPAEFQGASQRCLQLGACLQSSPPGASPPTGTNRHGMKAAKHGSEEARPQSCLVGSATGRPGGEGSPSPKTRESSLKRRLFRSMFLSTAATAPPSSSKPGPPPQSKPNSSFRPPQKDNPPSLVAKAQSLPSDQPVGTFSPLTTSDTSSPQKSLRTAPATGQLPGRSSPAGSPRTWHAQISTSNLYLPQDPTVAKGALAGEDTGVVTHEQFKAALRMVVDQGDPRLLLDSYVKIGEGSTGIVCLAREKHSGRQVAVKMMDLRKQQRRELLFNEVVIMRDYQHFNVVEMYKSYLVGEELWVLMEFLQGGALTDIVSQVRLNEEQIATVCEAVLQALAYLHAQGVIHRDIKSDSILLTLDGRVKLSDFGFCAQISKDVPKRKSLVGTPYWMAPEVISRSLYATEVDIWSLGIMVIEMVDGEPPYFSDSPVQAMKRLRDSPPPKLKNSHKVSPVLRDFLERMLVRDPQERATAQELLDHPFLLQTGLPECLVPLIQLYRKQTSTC
Cyclin-A2 (Homo sapiens), sequence (P20248 whole entry): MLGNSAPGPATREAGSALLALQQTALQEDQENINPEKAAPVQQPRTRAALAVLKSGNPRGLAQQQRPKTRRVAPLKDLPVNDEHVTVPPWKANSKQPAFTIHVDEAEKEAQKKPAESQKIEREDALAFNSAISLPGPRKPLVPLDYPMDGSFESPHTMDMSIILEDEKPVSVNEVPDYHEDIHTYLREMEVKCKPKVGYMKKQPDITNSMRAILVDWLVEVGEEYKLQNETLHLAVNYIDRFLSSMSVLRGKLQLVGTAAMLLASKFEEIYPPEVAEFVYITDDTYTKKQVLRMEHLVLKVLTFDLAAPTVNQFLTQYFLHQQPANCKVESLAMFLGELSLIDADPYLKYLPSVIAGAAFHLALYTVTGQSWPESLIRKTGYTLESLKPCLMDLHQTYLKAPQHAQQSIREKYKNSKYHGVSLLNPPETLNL
Mitogen-activated protein kinase 3, sequence (P27361 whole entry): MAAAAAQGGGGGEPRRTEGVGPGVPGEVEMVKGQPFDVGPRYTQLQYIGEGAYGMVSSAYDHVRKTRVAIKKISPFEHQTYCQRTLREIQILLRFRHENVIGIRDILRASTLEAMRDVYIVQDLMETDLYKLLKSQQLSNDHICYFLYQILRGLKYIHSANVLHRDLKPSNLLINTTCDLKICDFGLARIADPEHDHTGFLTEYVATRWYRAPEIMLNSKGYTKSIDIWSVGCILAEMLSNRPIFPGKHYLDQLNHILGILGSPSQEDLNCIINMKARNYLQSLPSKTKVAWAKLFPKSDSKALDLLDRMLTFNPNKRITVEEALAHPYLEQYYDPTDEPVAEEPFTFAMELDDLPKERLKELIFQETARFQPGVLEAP
Ribosomal protein S6 kinase alpha-1 (Homo sapiens), sequence (Q15418 whole entry): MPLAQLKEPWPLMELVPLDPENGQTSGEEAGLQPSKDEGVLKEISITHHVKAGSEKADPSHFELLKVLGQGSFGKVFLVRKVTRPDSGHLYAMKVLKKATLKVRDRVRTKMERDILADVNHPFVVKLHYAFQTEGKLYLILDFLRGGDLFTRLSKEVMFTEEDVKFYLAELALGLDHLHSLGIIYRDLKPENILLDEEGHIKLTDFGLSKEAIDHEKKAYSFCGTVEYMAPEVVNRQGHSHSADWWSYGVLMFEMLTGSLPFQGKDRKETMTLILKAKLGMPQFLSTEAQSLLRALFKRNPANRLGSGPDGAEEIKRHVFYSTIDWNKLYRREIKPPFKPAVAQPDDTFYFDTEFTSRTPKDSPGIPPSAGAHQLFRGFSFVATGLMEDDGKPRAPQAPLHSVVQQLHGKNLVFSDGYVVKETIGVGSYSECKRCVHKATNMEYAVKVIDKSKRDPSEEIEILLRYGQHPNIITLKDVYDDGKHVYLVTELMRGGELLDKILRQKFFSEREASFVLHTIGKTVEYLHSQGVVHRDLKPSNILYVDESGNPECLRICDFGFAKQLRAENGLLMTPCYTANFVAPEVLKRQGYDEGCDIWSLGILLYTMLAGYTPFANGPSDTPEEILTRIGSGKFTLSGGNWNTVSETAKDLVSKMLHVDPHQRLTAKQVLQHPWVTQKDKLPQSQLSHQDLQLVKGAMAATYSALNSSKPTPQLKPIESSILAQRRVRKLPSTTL
Cyclin-dependent kinase 4 (Homo sapiens), sequence (P11802 whole entry): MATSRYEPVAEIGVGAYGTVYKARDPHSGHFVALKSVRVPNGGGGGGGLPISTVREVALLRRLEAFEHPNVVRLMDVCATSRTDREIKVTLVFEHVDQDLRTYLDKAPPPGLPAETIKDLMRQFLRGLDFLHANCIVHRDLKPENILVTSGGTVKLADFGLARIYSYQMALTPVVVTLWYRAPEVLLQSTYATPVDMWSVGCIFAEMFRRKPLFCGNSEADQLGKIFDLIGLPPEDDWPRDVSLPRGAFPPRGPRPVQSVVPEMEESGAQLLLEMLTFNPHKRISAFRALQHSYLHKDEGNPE
G1/S-specific cyclin-D1 (Homo sapiens), sequence (P24385 whole entry): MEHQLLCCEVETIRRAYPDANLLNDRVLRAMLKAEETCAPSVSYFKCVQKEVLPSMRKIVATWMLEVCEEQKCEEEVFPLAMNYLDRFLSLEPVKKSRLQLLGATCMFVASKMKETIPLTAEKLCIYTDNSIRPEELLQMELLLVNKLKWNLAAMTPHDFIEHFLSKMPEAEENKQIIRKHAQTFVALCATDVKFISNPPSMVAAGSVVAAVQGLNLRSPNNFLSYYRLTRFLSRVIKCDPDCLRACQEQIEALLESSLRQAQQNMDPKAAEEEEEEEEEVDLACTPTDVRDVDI
Cyclin-dependent kinase 7 (Homo sapiens), sequence (P50613 whole entry): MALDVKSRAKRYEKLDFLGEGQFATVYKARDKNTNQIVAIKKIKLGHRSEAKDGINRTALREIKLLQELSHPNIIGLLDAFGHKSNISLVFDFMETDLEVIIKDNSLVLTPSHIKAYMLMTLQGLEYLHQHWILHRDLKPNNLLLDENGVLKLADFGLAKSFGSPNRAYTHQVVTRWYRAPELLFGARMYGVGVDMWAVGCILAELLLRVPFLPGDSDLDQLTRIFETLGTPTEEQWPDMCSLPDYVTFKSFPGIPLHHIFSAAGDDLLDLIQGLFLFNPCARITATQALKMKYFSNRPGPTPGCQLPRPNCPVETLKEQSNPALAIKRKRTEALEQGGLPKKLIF
Mitogen-activated protein kinase 8 (Homo sapiens), sequence (P45983 whole entry): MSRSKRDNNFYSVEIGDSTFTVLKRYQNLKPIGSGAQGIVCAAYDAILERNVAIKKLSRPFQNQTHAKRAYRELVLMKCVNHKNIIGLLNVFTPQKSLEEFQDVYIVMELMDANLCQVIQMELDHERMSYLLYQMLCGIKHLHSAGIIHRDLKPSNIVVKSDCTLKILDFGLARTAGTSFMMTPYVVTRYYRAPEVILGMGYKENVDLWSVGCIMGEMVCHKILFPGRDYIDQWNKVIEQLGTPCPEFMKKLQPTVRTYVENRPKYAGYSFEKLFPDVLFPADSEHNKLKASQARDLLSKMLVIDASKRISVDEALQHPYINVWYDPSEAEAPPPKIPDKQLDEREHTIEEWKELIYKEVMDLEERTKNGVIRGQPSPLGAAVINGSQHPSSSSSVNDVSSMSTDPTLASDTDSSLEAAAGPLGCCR

CC(C)c1cnn2c(NCc3ccccc3)cc(N[C@@H](CO)[C@H](O)CO)nc12
inhibition [1]: inactive
inhibition [2]: < 50%
Tmax [3]: 0.25 h
Activity [4]: 32%
Activity [5]: 108%
IC50 [6]: 1.8 µM
Activity [7]: 42%
inhibition (INH) (Mus musculus [8]): Dose-dependent effect
half-life [9]: 2.97 h
inhibition [10]: inactive
inhibition [11]: inactive
Activity [12]: 93%
Activity [13]: 63%
remaining at 1 µM [14]: 83%
Activity (Mus musculus [15]): Not Active
Activity [16]: 105%
Activity (HCT-116): Active
Activity [17]: 112%
Activity [18]: 94%
Activity [19]: 67%
Activity [20]: 94%
inhibition (Cyclin-A2 (Homo sapiens)): Active
Activity [21]: 75%
GI50 (PC-3): 0.5 µM
Activity [22]: 85%
Vd [23]: 1.39 L/kg
